Measured values: publication PMC4441290 (International Journal of Oncology, 2015)
Marks after values point to notes of the source that are not given here.

Key:
[1] = test system: human V2r; details: cited from earlier work; for Ki: human V2r ref 5
[2] = test system: MDA-MB-231 human breast carcinoma cells; test: Cell proliferation assay; type: cell-based; details: MDA-MB-231, tolvaptan 1,500 nM plus [V^4Q^5]dDAVP 1,500 nM
How it was run: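 MDA-MB-231 cells were seeded at 2.5×10^3 per 200 μl in complete DMEM and attached overnight. They were then given 1,500 nM test peptide alone or with the competitive V2r antagonist tolvaptan (1,500 nM) for 72 h. MTT was added for 4 h, DMSO used to solubilise, and absorbance read at 570 nm. Untreated control was set as 100%. There were at least three independent experiments, mean ± SEM.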

[3] = test system: F3II mouse mammary carcinoma cells; test: Cell proliferation assay; type: cell-based; details: 72 h, concentration-dependent
How it was run: (§1)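 Cells seeded at 2.5×10^3 per 200 μl in complete DMEM (10% FBS, 2 mM glutamine), attached overnight. They were then exposed to peptide (100–1,500 nM) or vehicle for 72 h at 37°C, 5% CO2. MTT was added for 4 h, the product dissolved in DMSO, and absorbance read at 570 nm. Untreated control OD was set as 100% viability. Results came from at least three independent experiments, mean ± SEM.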

[4] = test system: F3II mammary tumours; test: F3II subcutaneous tumour progression and spontaneous lung metastases; type: in vivo, BALB/c mice
How it was run: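 Syngeneic female BALB/c mice were injected s.c. with 2×10^5 F3II cells. Dosing started 7 days later, at tumours of ~50 mm3, with 0.3 μg/kg i.v. thrice weekly against a saline vehicle. Caliper volumes were calculated as 0.52 × width² × length. Mice were necropsied on day 50, and Bouin-fixed lungs were scored for macroscopic nodules under a dissecting microscope. Data are mean ± SD.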

[5] = test system: MDA-MB-231 xenografts; test: MDA-MB-231 xenograft tumour progression; type: in vivo, BALB/c athymic mice; details: 0.3 μg/kg i.v. thrice weekly
How it was run: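 Athymic BALB/c nude females were injected s.c. with 5×10^6 MDA-MB-231 cells in 300 μl of DMEM:Matrigel (1:1). From day 14, at tumours of ~50 mm3, mice received 0.3 μg/kg i.v. thrice weekly against a saline vehicle. Caliper volumes were calculated as 0.52 × width² × length. Growth rate is the slope of the linear regression of volume over time, mean ± SD.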

[6] = test system: VWF; details: after i.v. injection ref 4; cited from earlier work
[7] = test system: MDA-MB-231 cells; test: Clonogenic; type: cell-based, human; details: read-out: IC50 colony formation; MDA-MB-231, 7 days
How it was run: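 MDA-MB-231 cells were grown in complete medium containing peptide (100–1,500 nM), with medium plus peptide renewed after 72 h. Colonies of >50 cells were counted 7 days after seeding. IC50 was derived by linear regression of the concentration–inhibition plot. Data are from at least three independent experiments, mean ± SEM.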

[8] = test system: MCF-7 human breast carcinoma cells; test: Cell proliferation assay; type: cell-based; details: 72-h exposure, 100–1,500 nM
How it was run: as §1

[9] = test system: F3II cells injected into the tail vein; test: Experimental lung metastases assay; type: in vivo, BALB/c mice; details: 0.3 μg/kg i.v., two doses (time zero and 24 h), day 21
How it was run: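 Female 8-week-old SPF BALB/c mice received 2×10^5 F3II cells in DMEM via the tail vein. Peptide at 0.3 μg/kg was given i.v. twice: at time zero and 24 h after cell injection. On day 21, lungs were excised, weighed, fixed in Bouin's solution and photographed, and lung nodules were counted.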

[10] = test system: HMVEC-L human microvascular endothelial cells; test: Endothelial cell morphogenesis; type: cell-based; details: 100 nM, 24 h
[11] = Acute toxicology study; type: in vivo, Wistar rats; details: for ALT / AST / Creatinine / Direct bilirubin / Fibrinogen / GGT / Glucose / Hematocrit / RBC / Total protein / WBC / Weight: 72 h, mean ± SD

Molecule: 4-valine-dDAVP
- affinity for the human V2r relative to dDAVP ([1]; higher affinity than dDAVP ref 5): 10 fold
- Ki [1]: 2.2 nM

Molecule: Cc1ccccc1C(=O)Nc1ccc(C(=O)N2CCCC(O)c3cc(Cl)ccc32)c(C)c1 (stereo not drawn) [tolvaptan]
- blockade of growth-modulating activity of [V^4Q^5]dDAVP [2]: completely abolished

Molecule: NC(=O)CC[C@@H]1NC(=O)[C@H](Cc2ccccc2)NC(=O)[C@H](Cc2ccc(O)cc2)NC(=O)CCSSC[C@@H](C(=O)N2CCC[C@H]2C(=O)N[C@H](CCCN=C(N)N)C(=O)NCC(N)=O)NC(=O)[C@H](CC(N)=O)NC1=O [dDAVP, 1-deamino-8-D-arginine vasopressin]
- cytostatic effect on F3II cells [3]: mild cytostatic effect
- spontaneous lung metastases ([4]; 0.3 μg/kg i.v. thrice weekly for 6 weeks, day 50): not significant
- final tumour volume ([4]; 0.3 μg/kg i.v. thrice weekly, mean ± SD, P>0.05, control 1822.3±1185): 1574.8±466.1 mm^3
- reduction in the number of blood vessels (intratumoural vascular density) [5]: 30%
- tumour growth rate ([5]; mean ± SD, control 7.44±0.66): 5.72±0.72 mm^3/day
- Ki [1]: 23.3 nM
- time of peak levels of VWF release [6]: 60 to 90 min
- IC50 [7]: 1440 nM
- effect on proliferation in MCF-7 cell cultures [8]: mild reduction of proliferation
- reduction of the number of lung nodules [9]: 32%
- capillary-like tube formation [10]: did not displayed any significant effects
- ALT ([11]; 1 μg/kg single i.v.): 22.8±3.4 IU/l
- AST ([11]; 1 μg/kg single i.v.): 36.6±11.6 IU/l
- Creatinine ([11]; 1 μg/kg single i.v.): 0.70 ± 0.16 mg/mL
- Direct bilirubin ([11]; 1 μg/kg single i.v.): 0.13 ± 0.04 mg/dL
- Fibrinogen ([11]; 1 μg/kg single i.v.): 221.0 ± 67.8 mg/dL
- GGT ([11]; 1 μg/kg single i.v.): 2.8±0.8 IU/l
- Glucose ([11]; 1 μg/kg single i.v.): 207.0±25.7 ^d mg/dl
- Hematocrit ([11]; 1 μg/kg single i.v.): 40.4±2.3%
- RBC ([11]; 1 μg/kg single i.v.): 5.2±0.3 10^6/ml
- Total protein ([11]; 1 μg/kg single i.v.): 6.6 ± 0.8 g/dL
- WBC ([11]; 1 μg/kg single i.v.): 4.8±0.3 10^3/ml
- Weight ([11]; 1 μg/kg single i.v.): 234.2 ± 8.1 g
- ALT ([11]; 10 μg/kg single i.v.): 22.6±3.4 IU/l
- AST ([11]; 10 μg/kg single i.v.): 30.0±5.6 IU/l
- Creatinine ([11]; 10 μg/kg single i.v.): 0.65 ± 0.08 mg/mL
- Direct bilirubin ([11]; 10 μg/kg single i.v.): 0.14±0.02 ^d mg/dl
- Fibrinogen ([11]; 10 μg/kg single i.v.): 226.7 ± 48.4 mg/dL
- GGT ([11]; 10 μg/kg single i.v.): 2.6±0.9 IU/l
- Glucose ([11]; 10 μg/kg single i.v.): 218.8±20.0 ^d mg/dl
- Hematocrit ([11]; 10 μg/kg single i.v.): 40.5±2.7%
- RBC ([11]; 10 μg/kg single i.v.): 5.5±0.3 10^6/ml
- Total protein ([11]; 10 μg/kg single i.v.): 6.9 ± 0.5 g/dL
- WBC ([11]; 10 μg/kg single i.v.): 4.4±0.5 10^3/ml
- Weight ([11]; 10 μg/kg single i.v.): 240.3 ± 9.4 g
- ALT ([11]; 100 μg/kg single i.v.): 21.3±2.1 IU/l
- AST ([11]; 100 μg/kg single i.v.): 47.5±17.8 IU/l
- Creatinine ([11]; 100 μg/kg single i.v.): 0.70 ± 0.09 mg/mL
- Direct bilirubin ([11]; 100 μg/kg single i.v.): 0.17±0.03 ^d mg/dl
- Fibrinogen ([11]; 100 μg/kg single i.v.): 243.0 ± 63.1 mg/dL
- GGT ([11]; 100 μg/kg single i.v.): 3.0±1.2 IU/l
- Glucose ([11]; 100 μg/kg single i.v.): 230.7±12.1 ^d mg/dl
- Hematocrit ([11]; 100 μg/kg single i.v.): 41.8±3.4%
- RBC ([11]; 100 μg/kg single i.v.): 5.7±0.3 10^6/ml
- Total protein ([11]; 100 μg/kg single i.v.): 7.0 ± 0.5 g/dL
- WBC ([11]; 100 μg/kg single i.v.): 4.1±0.7 10^3/ml
- Weight ([11]; 100 μg/kg single i.v.): 241.8 ± 16.8 g
- safety profile ([11]; reference standard, single i.v. 1, 10 or 100 μg/kg): consistent with previous observations
